Values joined by “and” are separate entries in the source; they are usually repeats but may differ in a detail not shown here. Equal entries are not always repeated. Where two headings read alike, the source gives them in different places.
Columns and labels:
[1] = tested on: T315I BCR-ABL1 mutation; details: cited from earlier work
[2] = tested on: chronic myeloid leukemia; details: CP-CML patients; cited from earlier work
[3] = tested on: TIE2; details: cited from earlier work
[4] = tested on: c-ABL1; details: cited from earlier work
[5] = tested on: BCR-ABL1 T315I; details: cited from earlier work
[6] = tested on: BCR-ABL1 or FLT3; assay: Ex vivo incubation of patient whole blood, phosphorylation of CRKL or FLT3; type: cell-based; details: Homo sapiens, read-out: IC50 for inhibition of phosphorylation
Procedure, shortened: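 Predose screening whole blood from TKI-resistant CML or AML patients was incubated with test compound ex vivo. Mononuclear cells were then fixed and permeabilized. Phosphorylation of CRKL or FLT3 was measured, with pCRKL read by flow cytometry. IC50 for inhibition of phosphorylation was determined per evaluable sample.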

[7] = Human plasma protein binding; type: in vitro ADME
[8] = tested on: TRKB; details: cited from earlier work
[9] = Plasma pharmacokinetics after multiple oral doses; type: in vivo, human; details: for Tmax: median Tmax
[10] = tested on: BCR-ABL1 or FLT3; assay: Pharmacodynamics in dosed patients: pCRKL / pSTAT5 in blood cells; type: in vivo, human; details: of 45 patients with evaluable samples
[11] = Phase 1 safety: adverse events; type: in vivo, human
Procedure, shortened: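 First-in-human, multicenter, single-arm oral study in 57 patients, given daily in 28-day cycles. Powder-in-capsule doses escalated from 57 mg QD to 1200 mg QD over 11 cohorts, doubling between the initial single-patient cohorts. Titration was accelerated 3+3, switching to standard 3+3 at grade ≥2 AEs. Tablet cohorts followed, up to 200 mg BID. AEs were graded by NCI CTC v3.0, and DLTs were assessed in cycle 1.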

[12] = tested on: TIE2; assay: Plasma angiopoietin 2; type: in vivo, human; details: Day 22 compared to baseline
[13] = type: in vivo, human
[14] = tested on: chronic myeloid leukemia; assay: Clinical response in CML patients; type: in vivo, human
[15] = tested on: acute myeloid leukemia; assay: Clinical response in AML patients; type: in vivo, human; details: 5 patients with AML
Procedure, shortened: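 Relapsed or refractory AML patients (ECOG ≤1) received oral drug daily in continuous 28-day cycles. Powder-in-capsule dosing ran from 57 mg QD up to 1200 mg QD, and tablets from 100 mg. Intra-patient dose escalation was allowed. Disease response was assessed locally every 3 cycles by standard criteria.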

[16] = tested on: TRKA; details: cited from earlier work

Compound: Cc1ccc(C(=O)Nc2ccc(CN3CCN(C)CC3)c(C(F)(F)F)c2)cc1C#Cc1cnc2cccnn12 [ponatinib]
- effectiveness against the T315I mutation [1]: effective

Compound: COC(=O)C[C@](O)(CCCC(C)(C)O)C(=O)O[C@@H]1C(OC)=C[C@]23CCCN2CCc2cc4c(cc2[C@H]13)OCO4 [omacetaxine mepesuccinate]
- cytogenetic responses [2]: ~ 20%

Compound: Cc1cn(-c2cc(NC(=O)c3ccc(C)c(Nc4nccc(-c5cccnc5)n4)c3)cc(C(F)(F)F)c2)cn1 [nilotinib]
- effectiveness against the T315I BCR-ABL1 mutation [1]: not effective

Compound: CNC(=O)c1cc(Oc2ccc(NC(=O)Nc3cc(C(C)(C)C)nn3-c3ccc4ncccc4c3)c(F)c2)ccn1 [rebastinib]
- IC50 [3]: 0.058 nM
- IC50 [4]: 0.7 nM
- efficacy in mouse model [5]: effective
- IC50 [6]: < 200 nM
- fraction unbound [7]: 0.0035
- IC50 [8]: 0.42 nM
- free drug in circulation ([9]; at 200 ng/mL, based on plasma protein binding): ~ 1.3 nM
- Bioavailability, formulated tablets compared to unformulated capsules ([9]; human, plasma, oral): 3- to 4 fold
- Exposure, tablets compared to PIC ([9]; human, plasma, oral): approximately 3 fold
- half-life ([9]; human, plasma, oral): 12 to 15 h
- initial distribution phase from Tmax ([9]; human, plasma, oral): 6–8 hours postdose
- trough concentrations as % of Cmax ([9]; human, plasma, oral): 10–20%
- Tmax ([9]; human, plasma, oral, PIC): 2 h
- Tmax ([9]; human, plasma, oral, tablets): 1 to 1.5 h
- Average plasma levels ([9]; ~1–4 hours postdose, 150 mg BID): 200 ng/mL and 360 nM
- patients with significant (>50%) inhibition of phosphorylation of CRKL and/or STAT5 [10]: 20 patients
- patients with DLT in first cycle ([11]; 200 mg BID tablet): 2 n
- patients with DLT in first cycle ([11]; 1200 mg QD PIC): 1 n
- SAE muscular weakness ([11]; N=57): 4 patients
- patients with AEs suggestive of nervous system disorders, any grade ([11]; N=57): 33%
- patients with Grade 3 or 4 AE ([11]; N=57): 34 patients
- patients with SAEs related to study treatment ([11]; N=57): 18 patients
- patients with musculoskeletal disorders of all grades ([11]; N=57): 22 patients
- patients with serious adverse events (SAEs) ([11]; N=57): 34 patients
- patients with visual abnormalities ([11]; N=57): 19 patients
- treatment-related SAE ([11]; dose levels below 300 mg BID (PIC) and 100 mg QD (tablet)): No treatment-related SAE
- CML patients with AEs suggestive of potential ≥Grade 3 cardiomyopathy ([11]; in vivo): 4 patients
- Dose-limiting toxicities ([11]; in vivo): dysarthria, muscle weakness, and peripheral neuropathy
- patients discontinued due to musculoskeletal disorders ([11]; in vivo): 2 patients
- patients with at least one AE of any grade ([11]; in vivo): 57 (100%) patients (%)
- deaths deemed related ([11]; n=8 deaths): none
- patients with visual abnormalities first reported during Cycle 1 ([11]; of 19): 10 patients
- patients with Grade 3 musculoskeletal events ([11]; of 22): 13 patients
- patients with musculoskeletal disorders during Cycle 1 ([11]; of 22): 14 patients
- patients with Grade 3 AESI possibly or probably related ([11]; of 27 additional patients at 150 mg BID): 18 patients
- maximum tolerated dose (MTD) ([11]; tablets, twice daily (BID)): 150 mg
- patient samples with ANG2 increases [12]: 19/20
- patients with nervous system disorders ([13]; high Cmax subgroup): 13 patients
- patients with nervous system disorders ([13]; low Cmax subgroup): 7 patients
- patients with nervous system disorders ([13]; middle Cmax subgroup): 5 patients
- patients with complete cytogenetic response ([14]; T315I): 1 patients
- patients with complete hematologic response ([14]; T315I): 4 patients
- patients with major molecular response ([14]; T315I): 2 patients
- patients with minor cytogenetic response ([14]; T315I): 3 patients
- patients with minor hematologic response ([14]; T315I): 0 patients
- patients with partial cytogenetic response ([14]; T315I): 1 patients
- patients with partial hematologic response ([14]; T315I): 3 patients
- patients with complete hematologic response ([14]; fifty evaluable): 8 patients
- patients with minor hematologic response ([14]; fifty evaluable): 3 patients
- patients with partial hematologic response ([14]; fifty evaluable): 4 patients
- overall cytogenetic response rate of CML patients ([14]; human, in vivo): 21%
- complete hematologic responses ([14]; in 40 evaluable CML patients): Eight
- patients with complete cytogenetic response ([14]; of 37 evaluable): 2 patients
- patients with cytogenetic response ([14]; of 37 evaluable): 8 patients
- patients with minor cytogenetic response ([14]; of 37 evaluable): 4 patients
- patients with partial cytogenetic response ([14]; of 37 evaluable): 2 patients
- patients with molecular response (major molecular response) ([14]; of 40 evaluable): Four
- AML patients with a response [15]: None
- IC50 [16]: 0.17 nM

Compound: COc1cc(Nc2c(C#N)cnc3cc(OCCCN4CCN(C)CC4)c(OC)cc23)c(Cl)cc1Cl [bosutinib]
- effectiveness against the T315I BCR-ABL1 mutation [1]: not effective

From paper PMC5394958 (Haematologica, 2016)
